Laboratory results as given in ChEMBL document CHEMBL4396954, “A click chemistry approach for the synthesis of cyclic ureido tethered coumarinyl and 1-aza coumarinyl 1,2,3-triazoles as inhibitors of Mycobacterium tuberculosis H37Rv and their in silico studies” (Bioorg Med Chem, 2019).
Values after ≈ are worked out from the molar mass of the structure shown.

Columns and labels:
HEK293 = assay: Cytotoxicity against HEK293 cells assessed as cell viability incubated for 48 hrs by MTT assay; assay type: cell-based; settings: Homo sapiens, HEK293, 48 h
Procedure, shortened: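 HEK293 cells seeded in 96-well plates and held overnight at 37 °C, 5% CO2, 95% humidity. Cells were treated with 500, 250, 125, 62.5, 31.25 and 15.625 (units not given) for 48 h, washed twice with phosphate buffer, then given MTT (5 mg/mL stock) for 4 h at 37 °C. Formazan was dissolved in DMSO and absorbance read at 570 nm.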

[1] = test system: Mycobacterium tuberculosis; assay: Antitubercular activity against Mycobacterium tuberculosis H37Rv incubated for 5 days by microplate alamar blue assay; assay type: functional; settings: 120 h
Procedure, shortened: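 M. tuberculosis H37Rv grown with compound in microplate Alamar Blue assay; plates sealed and incubated at 37 °C for five days. A 1:1 mix of Alamar Blue reagent and 10% Tween 80 was then added, followed by another 24 h. Blue was scored as no growth and pink as growth. MIC was the lowest concentration preventing blue-to-pink change.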

[2] = Chemical stability of compound in DMF at 5 x 10^-5 M incubated for 24 hrs by spectrometric analysis; assay type: physicochemical; settings: 50 µM
Procedure, shortened: (§1)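 Compound stock prepared in DMF, then diluted with DMF or with buffers of pH 6–8 to 5 × 10⁻⁵ M. Samples were kept at room temperature. UV absorption and fluorescence emission spectra were recorded and their patterns compared over 24 h and 72 h.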

[3] = Chemical stability of compound in DMF at 5 x 10^-5 M incubated for 72 hrs by spectrometric analysis; assay type: physicochemical; settings: 50 µM; procedure, shortened: as §1
[4] = Chemical stability of compound in pH 6 to 8 buffer at 5 x 10^-5 M incubated for 24 hrs by spectrometric analysis; assay type: physicochemical; settings: pH 6, 24 h, 50 µM; procedure, shortened: as §1
[5] = Chemical stability of compound in pH 6 to 8 buffer at 5 x 10^-5 M incubated for 72 hrs by spectrometric analysis; assay type: physicochemical; settings: pH 6, 72 h, 50 µM; procedure, shortened: as §1

Row | Structure (SMILES) | IC50 (HEK293) [mM] | MIC [1] [µM] | Stability [2] | Stability [3] | Stability [4] | Stability [5]
1 | Cc1cccc2c(Cn3cc(Cn4c(C)cc(=O)n(Cc5cn(Cc6cc(=O)[nH]c7c(C)cccc67)nn5)c4=O)nn3)cc(=O)[nH]c12 | 1.15 | 79.3 (≈ 50 µg/mL) | – | – | – | –
2 | Cc1cccc2c(Cn3cc(Cn4c(=O)n(Cc5cn(Cc6cc(=O)[nH]c7c(C)cccc67)nn5)c5ccccc54)nn3)cc(=O)[nH]c12 | 4.34 | 2.5 (≈ 1.6 µg/mL) | Stable | Unstable | Stable | Unstable
3 | Cc1cc(C)c2c(Cn3cc(Cn4cnc5c4c(=O)n(C)c(=O)n5C)nn3)cc(=O)oc2c1 | – | 111 (≈ 49.7 µg/mL) | – | – | – | –
4 | O=c1cc(Cn2cc(Cn3c(=O)n(Cc4cn(Cc5cc(=O)[nH]c6cc(Cl)ccc56)nn4)c4ccccc43)nn2)c2ccc(Cl)cc2[nH]1 | 4.57 | 2.35 (≈ 1.6 µg/mL) | Stable | Unstable | Stable | Unstable
5 | O=c1cc(Cn2cc(Cn3c(=O)n(Cc4cn(Cc5cc(=O)oc6ccc7ccccc7c56)nn4)c4ccccc43)nn2)c2c(ccc3ccccc32)o1 | 1.13 | 8.76 (≈ 6.24 µg/mL) | Stable | Unstable | Stable | Unstable
6 | Cc1cccc2c(Cn3cc(Cn4cnc5c4c(=O)n(C)c(=O)n5C)nn3)cc(=O)[nH]c12 | 5.04 | 116 (≈ 50 µg/mL) | – | – | – | –
7 | O=c1cc(Cn2cc(Cn3c(=O)n(Cc4cn(Cc5cc(=O)oc6c5ccc5ccccc56)nn4)c4ccccc43)nn2)c2ccc3ccccc3c2o1 | 3.13 | 2.34 (≈ 1.67 µg/mL) | Stable | Unstable | Stable | Unstable
8 | COc1ccc2oc(=O)cc(Cn3cc(Cn4c(=O)n(Cc5cn(Cc6cc(=O)oc7ccc(OC)cc67)nn5)c5ccccc54)nn3)c2c1 | 4.12 | 4.64 (≈ 3.12 µg/mL) | Stable | Unstable | Stable | Unstable
9 | CC(C)c1ccc2oc(=O)cc(Cn3cc(Cn4c(=O)n(Cc5cn(Cc6cc(=O)oc7ccc(C(C)C)cc67)nn5)c5ccccc54)nn3)c2c1 | 3.2 | 2.49 (≈ 1.73 µg/mL) | Stable | Unstable | Stable | Unstable
10 | Cc1ccc2oc(=O)cc(Cn3cc(Cn4c(C)cc(=O)n(Cc5cn(Cc6cc(=O)oc7ccc(C)cc67)nn5)c4=O)nn3)c2c1 | 1.28 | 79.1 (≈ 50 µg/mL) | – | – | – | –
11 | Cc1cc(C)c2c(Cn3cc(Cn4c(=O)n(Cc5cn(Cc6cc(=O)oc7cc(C)cc(C)c67)nn5)c5ccccc54)nn3)cc(=O)oc2c1 | 0.943 | 2.39 (≈ 1.6 µg/mL) | Stable | Unstable | Stable | Unstable
12 | O=c1cc(Cn2cc(Cn3c(=O)n(Cc4cn(Cc5cc(=O)[nH]c6ccc(Cl)cc56)nn4)c4ccccc43)nn2)c2cc(Cl)ccc2[nH]1 | 12.3 | 2.35 (≈ 1.6 µg/mL) | Stable | Unstable | Stable | Unstable
13 | Cc1cc(C)c2c(Cn3cc(Cn4c(C)cc(=O)n(Cc5cn(Cc6cc(=O)oc7cc(C)cc(C)c67)nn5)c4=O)nn3)cc(=O)oc2c1 | – | 75.7 (≈ 50 µg/mL) | – | – | – | –
14 | COc1ccc2oc(=O)cc(Cn3cc(Cn4cnc5c4c(=O)n(C)c(=O)n5C)nn3)c2c1 | 1.38 | 55.6 (≈ 25 µg/mL) | – | – | – | –
15 | Cc1ccc2c(Cn3cc(Cn4c(C)cc(=O)n(Cc5cn(Cc6cc(=O)oc7cc(C)ccc67)nn5)c4=O)nn3)cc(=O)oc2c1 | – | 79.1 (≈ 50 µg/mL) | – | – | – | –
16 | Cc1ccc2c(Cn3cc(Cn4c(=O)n(Cc5cn(Cc6cc(=O)oc7c(C)c(C)ccc67)nn5)c5ccccc54)nn3)cc(=O)oc2c1C | 3.43 | 2.39 (≈ 1.6 µg/mL) | Stable | Unstable | Stable | Unstable
17 | Cc1ccc2oc(=O)cc(Cn3cc(Cn4cnc5c4c(=O)n(C)c(=O)n5C)nn3)c2c1 | 1.11 | 115 (≈ 50 µg/mL) | – | – | – | –
18 | O=c1cc(Cn2cc(Cn3c(=O)n(Cc4cn(Cc5cc(=O)oc6ccc(Cl)cc56)nn4)c4ccccc43)nn2)c2cc(Cl)ccc2o1 | – | 18.3 (≈ 12.5 µg/mL) | Stable | Unstable | Stable | Unstable
19 | O=c1cc(Cn2cc(Cn3c(=O)n(Cc4cn(Cc5cc(=O)[nH]c6ccccc56)nn4)c4ccccc43)nn2)c2ccccc2[nH]1 | – | 10.2 (≈ 6.25 µg/mL) | Stable | Unstable | Stable | Unstable
20 | COc1ccc2oc(=O)cc(Cn3cc(Cn4c(C)cc(=O)n(Cc5cn(Cc6cc(=O)oc7ccc(OC)cc67)nn5)c4=O)nn3)c2c1 | 1.52 | 75.2 (≈ 50 µg/mL) | – | – | – | –
21 | Cc1ccc2oc(=O)cc(Cn3cc(Cn4c(=O)n(Cc5cn(Cc6cc(=O)oc7ccc(C)cc67)nn5)c5ccccc54)nn3)c2c1 | 3.58 | 2.49 (≈ 1.6 µg/mL) | Stable | Unstable | Stable | Unstable
22 | Cc1ccc2c(Cn3cc(Cn4c(=O)n(Cc5cn(Cc6cc(=O)oc7cc(C)ccc67)nn5)c5ccccc54)nn3)cc(=O)oc2c1 | 3.52 | 2.49 (≈ 1.6 µg/mL) | Stable | Unstable | Stable | Unstable
23 | COc1ccc2c(Cn3cc(Cn4c(=O)n(Cc5cn(Cc6cc(=O)oc7cc(OC)ccc67)nn5)c5ccccc54)nn3)cc(=O)oc2c1 | 4.62 | 2.37 (≈ 1.59 µg/mL) | Stable | Unstable | Stable | Unstable
24 | O=C(O)c1cn(C2CC2)c2cc(N3CCNCC3)c(F)cc2c1=O [CIPROFLOXACIN] | – | 9.43 (≈ 3.12 µg/mL) | – | – | – | –
25 | NC(=O)c1cnccn1 [PYRAZINAMIDE] | – | 25.4 (≈ 3.12 µg/mL) | – | – | – | –
26 | CN[C@@H]1[C@H](O[C@H]2[C@H](O[C@H]3[C@H](O)[C@@H](O)[C@H](N=C(N)N)[C@@H](O)[C@@H]3N=C(N)N)O[C@@H](C)[C@]2(O)C=O)O[C@@H](CO)[C@H](O)[C@H]1O [STREPTOMYCIN] | – | 10.7 (≈ 6.25 µg/mL) | – | – | – | –
